MT stabilizer = microtubule stabilization, imaging screen. actives 0.83% (n = 200,000). % tubulin-high responders, % at 10 µM. HeLa tubulin immunostaining HCS, 24 h; share of cells brighter than vehicle mean+2SD;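 active = plate Z-score above 3 for both tubulin-high and condensed-nucleus cell shares, with cell loss under 80%, at 10 µM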;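 note: anti alpha tubulin signal scored within the nucleus-defined area of each cell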
L major viab = Leishmania major promastigote growth inhibition | Leishmania major promastigotes, resazurin fluorescence viability | inhibition, % at 10 µM | actives 9% (n = 200,000); in the data active = inhibition above about 50%;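 note: promastigotes grown with compound for 44 hours at 28 °C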
Ba/F3 V617F tox = loss of viability in JAK2V617F-driven Ba/F3 cells; Ba/F3 EpoR-JAK2V617F viability, ATP luminescence; inhibition, % at 5.6 µM; actives 1.1% (n = 220,000); AID 1446;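 active = inhibition above the campaign mean plus 3 SD over all tested compounds, cut at about 24% in these data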;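 note: cytokine-independent growth of Ba/F3 cells driven by EpoR plus mutant JAK2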
b-catenin transl = alters nuclear translocation of beta-catenin in HeLa cells; immunofluorescence imaging; nuclear translocation activity, % at 5 µM; actives 0.3% (n = 190,000);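 active = nuclear translocation activity above 50% at 5 µM, with a well cell count of 50 or more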;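 note: per-cell ratio of nuclear to cytoplasmic median beta-catenin stain intensity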
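Test system: human HeLa cells, native beta-catenin. Compound dosing: 5 µM primary single dose, 0.1% DMSO, 0.02–20 µM confirmation series. Incubation: compound exposure 24 h at 37°C. Detection: beta-catenin immunostaining with DAPI counterstain, 20x imaging, 6 fields/well. Read-out basis: Nuclear/cytoplasmic beta-catenin signal ratio, % activation.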
BaF3 parental = reduces parental Ba/F3 cell viability, JAK2V617F counter-screen | CellTiter-Glo ATP luminescence | AID 1486 | actives 1.1% (n = 220,000) | inhibition, % at 5.6 µM;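 active = inhibition above a per-campaign cutoff, the mean inhibition of all tested compounds plus 3 SD, cut at about 27% in these data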
APP 5UTR inh = APP translation inhibition | SH-SY5Y APP 5'UTR-luciferase reporter, luminescence | inhibition, % at 2 µM | actives 0.82% (n = 190,000);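 active = inhibition above a set limit, derived from the sample mean plus 3 SD, cut at about 45% in these data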
Large screens that a line does not name were inactive; ! = not active in a repeat. Hits are enriched below; roughly 9.6% of the tested compounds scored in any of these assays.

COc1ccccc1-c1nnc2sc(-c3ccc(N(C)C)cc3)nn12	Ba/F3 V617F tox 81, b-catenin transl 74, BaF3 parental 80, APP 5UTR inh 97
Cc1ccc(C2C(C=Nc3c(C)n(C)n(-c4ccccc4)c3=O)=C(c3ccccc3)Oc3ccccc32)cc1 (centres undefined)	L major viab 56.1 (no result: b-catenin transl)
CC1CCCN(CCC(=O)c2ccc(Br)cc2)C1 (centres undefined)	L major viab 96
CCSC1=C(C#N)C(c2cccc(OC)c2)CC(=O)N1 (centres undefined)	none
Cc1ccc(Cn2nnnc2CN2CCC(c3nc4ccc(Cl)cc4[nH]3)CC2)cc1	L major viab 55, Ba/F3 V617F tox 92, BaF3 parental 82, APP 5UTR inh 68
CC(=O)N1C(=O)/C(=C2\SC(=S)N(NS(=O)(=O)c3ccc(C)cc3)C2=O)c2ccccc21	none
CCCCOC(=O)CCN1C(=O)/C(=C2\SC(=S)N(CCC(=O)OCCCC)C2=O)SC1=S	L major viab 66
CC1=C(C(=O)NCCCOC(C)C)C2(CCC(C)CC2)OC1=O (centres undefined)	none
COc1ccc(S(=O)(=O)Nc2cccc(S(=O)(=O)N3CCCCCC3)c2)cc1	none
C/C(=N\Nc1nc2ccccc2[nH]1)c1ccc2c(c1)OCO2	L major viab 101
CCCOc1ccc(/C=N/NC(=S)Nc2ccccc2[N+](=O)[O-])c(O)c1	L major viab 98.4, APP 5UTR inh 46.5
CCOC(=O)c1c(NC(=O)CN(C)C2CCN(C)CC2)sc(C(=O)Nc2ccccc2)c1C	L major viab 101
COc1ccc(Br)cc1C(C[N+](=O)[O-])c1c(N)n(C)c(=O)n(C)c1=O (centres undefined)	Ba/F3 V617F tox 66, BaF3 parental 36 (no result: MT stabilizer, L major viab, APP 5UTR inh)
CCOC(=O)C1(Cc2ccccc2C)CCCN(C(=O)c2cc(CC)nn2C)C1 (centres undefined)	none (no result: MT stabilizer)
N#Cc1ccc(Oc2nc(Nc3ccc(F)cc3)nc(N3CCCC3)n2)cc1	none (no result: b-catenin transl)
O=C(O)c1ccccc1C(=O)NCc1cccnc1	none
CCOC(=O)N1CCC(N2CCN(S(=O)(=O)c3ccc(NC(C)=O)cc3)CC2)CC1	none
CCOC(=O)c1nnn(CC(=O)Nc2cccc(Cl)c2C)c1C(=O)OCC	none (no result: b-catenin transl)
O=C(NCc1ccco1)N1c2ccccc2Sc2ccccc21	L major viab 62
CCCC(=O)N1N=C(c2ccccc2)CC1c1cn(C)c2ccccc12 (centres undefined)	none
CCCCNC(=O)NC1(C(F)(F)F)Oc2ccccc2O1	none
CCCCCC(O)(CCN1CCCCC1)c1ccc(OCC)cc1 (centres undefined)	none
COc1ccc(C(=O)C2CCCN(Cc3cccn3-c3cccnc3)C2)cc1OC (centres undefined)	none
C=C(C)CN=C1NN=C(c2cc(C)n(-c3ccc(C)cc3)c2C)CS1	L major viab 91
CCC(C)(C)n1nnnc1C(c1ccc(O)c(OC)c1)N1CCN(c2nc3ccccc3s2)CC1 (centres undefined)	none
COC(=O)c1ccc(CN2[C@H](C(=O)OC)C[C@@]3(O)[C@@H](O)[C@@H](O)[C@@H](O)C[C@@H]23)cc1	none (no result: MT stabilizer, L major viab, Ba/F3 V617F tox, BaF3 parental, APP 5UTR inh)
Cc1cccc(C)c1OCC(O)CN (centres undefined)	none
COc1ccc(N2C3=C(CC4=C2CC(C)(C)CC4=O)C(=O)CC(C)(C)C3)cc1	L major viab 100
COCCCNCCCOc1ccc(Cl)cc1Br	L major viab 87.8
CCn1c(/C=C/N(C(C)=O)c2ccccc2)[n+](CCCS(=O)(=O)[O-])c2cc(Cl)c(Cl)cc21	none
c1cncc(CSc2ccc(-c3cccs3)nn2)c1	BaF3 parental 46
CCCN(CCC)C(=S)NC(=O)c1ccc(Cl)cc1Cl	none (no result: b-catenin transl)
COc1ccc(N/C=C\C(=O)c2ccc3c(c2)OCO3)cc1OC	L major viab 88.0 (no result: b-catenin transl)
Cc1ccc(C(=O)n2c3ccccc3c3ccccc32)cc1	MT stabilizer 44, b-catenin transl 96
S=C(NCCN1CCOCC1)NC1CCCCC1	none (no result: MT stabilizer, L major viab, APP 5UTR inh)
COc1cccc(NC(=O)CN(c2ccc([N+](=O)[O-])cc2)S(=O)(=O)c2ccccc2)c1	L major viab 97.6
Cc1ccc(C(=O)N/C(=C/c2ccc(-c3ccc(Br)cc3)o2)C(=O)NC2CCS(=O)(=O)C2)cc1 (centres undefined)	L major viab 69.0
Cc1cc(Br)c(OCC(=O)NN)c2c1CCC2	none (no result: MT stabilizer, L major viab, APP 5UTR inh)
O=C1CSC(c2ccccc2[N+](=O)[O-])N1c1cccc(F)c1 (centres undefined)	none
COc1cc(CN2CCN(c3ccc(C)cc3)CC2)cc([N+](=O)[O-])c1O	L major viab 86
CCCc1c(C)[nH]c2ccc(C(=O)O)cc2c1=S	none (no result: MT stabilizer, L major viab, APP 5UTR inh)
Cc1c(C=O)c(=O)n(-c2ccccc2)n1-c1ccccc1	none
CC1CCN(c2nc(-c3cccnc3)nc3scc(-c4ccccc4)c23)CC1	none
CCCN(CCC)C(=O)C1CCN(c2cc(C)nc3c(-c4ccc(OC)c(OC)c4)c(C)nn23)CC1	BaF3 parental 40
O=C(NC(=S)NCCCN1CCOCC1)c1ccc(Br)cc1	L major viab 86
O=C(Nc1ccn(Cc2c(F)c(F)cc(F)c2F)n1)c1ccc(COc2ccccc2Cl)cc1	none
Cc1cc(NC(=O)Nc2ccc(F)c(Cl)c2)no1	none
COc1ccccc1NC(=O)Oc1ccc(NC(=O)c2ccco2)cc1	L major viab 52.1 (no result: b-catenin transl)
CCOC(=O)C1(CCOc2ccccc2)CCN(Cc2cccc3nonc23)CC1	L major viab 86.7
CCSc1nnc(N2C(=O)CC(c3ccsc3)C3=C2CC(C)(C)CC3=O)s1 (centres undefined)	L major viab 67
COc1ccc(N2CCN(C(=O)CSc3ccccc3N)CC2)cc1	L major viab 63 (no result: b-catenin transl)
O=C(N/N=C/c1ccco1)C1CC(=O)N(c2ccccc2)C1 (centres undefined)	none
O=C1CCC(CCC(=O)N2CCCC(C(=O)c3cccc(C(F)(F)F)c3)C2)=NN1 (centres undefined)	none
Cn1nccc1C(=O)N1CCN(c2ncccn2)CC1	none
COc1ccc(CC2(C)OC(c3ccc(C)c([N+](=O)[O-])c3)=NN2C(C)=O)cc1 (centres undefined)	none (no result: MT stabilizer, L major viab, APP 5UTR inh)
CCc1nn(-c2ccccc2)c2c1-c1cc(OC)c(OC)cc1C1(N2)C(=O)Nc2ccccc21 (centres undefined)	none (no result: b-catenin transl)
CC(=O)Nc1nc2ccc(-c3nc4ccccc4o3)cc2s1	none
COc1ccc(Cn2nnnc2C(c2cccs2)N2CCN(c3ccccc3)CC2)cc1 (centres undefined)	none
COc1cc(/C=C(\C#N)c2nc(-c3cc4ccccc4oc3=O)cs2)ccc1O	L major viab 61
